We go through one molecule from ChEMBL document CHEMBL3627612, “Hirsutinolide Series Inhibit Stat3 Activity, Alter GCN1, MAP1B, Hsp105, G6PD, Vimentin, TrxR1, and Importin α-2 Expression, and Induce Antitumor Effects against Human Glioma” (J Med Chem, 2015).

Activity calls are given as the source filed them. The calls are words filed in the database; no cut-off is given here.

For test [1], the system named is U-251. The experiment in a line: Induction of apoptosis in human U251MG cells assessed as PARP level at 0.5 to 10 nM after 24 to 48 hrs by immunoblot analysis. The class given is functional, cell-based. The method in brief: (§1)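 U251MG human glioma cells (RPMI or DMEM, 10% FBS, 1% nonessential amino acids) treated for 24 or 48 h, with paclitaxel or staurosporine run alongside. Whole-cell lysates were prepared and analysed by SDS-PAGE and immunoblotting, probing for PARP and caspase 3 cleavage as apoptosis markers.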
For orientation: Immunoblotting shows a protein as a band on a membrane.

Test [2] concerns U-251. Kind of test: Induction of apoptosis in human U251MG cells assessed as cleaved caspase 3 level at 0.5 to 10 nM after 24 to 48 hrs by immunoblot analysis. The class given is functional, cell-based. The method in brief: as §1

Take `CN[C@@H]1C[C@H]2O[C@@](C)([C@@H]1OC)n1c3ccccc3c3c4c(c5c6ccccc6n2c5c31)C(=O)NC4`: the result in the test on U-251 [1] and in the test with U-251 [2] was Active.
